Data as given in PubChem BioAssay.
The source made the active and inactive calls.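 The calls were made as follows, unless noted: active = GFP response above 150% of the DMSO level; inconclusive = fewer than 70 events counted for a yeast strain; inactive = the rest.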

Key:
[1] = RPL19A-GFP modulators, yeast TOR pathway, confirmation, cell-based, S. cerevisiae, flow cytometry, cherry picks, mother/daughter gates (AID 2270;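 active = GFP response below 50% of the DMSO control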); details: S. cerevisiae RPL19A-GFP strain, 3 h, at 10 µM, stronger effect = lower value, 100 = same GFP as DMSO wells
[2] = LAP4-GFP expression modulators in yeast, confirmation, cell-based, cherry picks, flow cytometry, mother/daughter gates (AID 2271;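 active = GFP response above 150% of the DMSO control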;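 also: ratio of sample to DMSO plate mean so 100% equals DMSO level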); details: S. cerevisiae LAP4-GFP strain, 3 h, at 10 µM, stronger effect = higher value, 100 means same as DMSO control
In short: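 System: GFP-fusion yeast strain | Input: Yeast cells seeded at OD600 of 0.2 | Technique: HT flow cytometry, GFP fluorescence channel | Read-out: % GFP response vs DMSO | Dosing: Single test-compound dose, 10 µM final | Controls: Positive rapamycin (400 ng/mL), negative DMSO | Times: 3 h treatment at 30 °C with rotation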

[3] = modulators of MEP2-GFP levels in yeast, confirmation, S. cerevisiae, flow cytometry GFP, cherry picks (AID 2272;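 active = GFP response above 150% of the DMSO control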;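 also: ratio of well signal to plate DMSO mean so 100% equals DMSO level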); details: S. cerevisiae MEP2-GFP strain, 3 h, at 10 µM, stronger effect = higher value
[4] = AGP1-GFP expression modulators, hit retest, confirmation, cell-based, flow cytometry, S. cerevisiae, cherry picks (AID 2273);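 also: median GFP channel fluorescence over the whole cell population gate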; details: S. cerevisiae AGP1-GFP strain, 3 h, at 10 µM
[5] = modulators of CIT2-GFP expression in yeast, confirmation, S. cerevisiae, GFP fusion, cherry picks, mother/daughter gates (AID 2274); details: S. cerevisiae CIT2-GFP strain, flow cytometry, 3 h, at 10 µM, stronger effect = higher value
[6] = measured here: daughter cell gate
[7] = measured here: mother cell gate
[8] = measured here: daughter cell gate response
[9] = measured here: mother cell gate response

Row | Structure (SMILES) | GFP response vs DMSO [1] | GFP response vs DMSO [1, 6] | GFP response vs DMSO [1, 7] | GFP response relative to DMSO [2] | GFP response relative to DMSO [2, 8] | GFP response relative to DMSO [2, 9] | GFP response vs DMSO [3] | GFP response, % of DMSO [4] | GFP response, % of DMSO [5] | GFP response, % of DMSO [5, 6] | GFP response, % of DMSO [5, 7]
1 | Cc1ccc(C(=O)N/C(=C/c2ccco2)C(=O)N2CCOCC2)cc1 | 103% (inactive) | 100% | 104% | 105% (inactive) | 106% | 104% | 101% (inactive) | 102% (inactive) | 95.9% (inactive) | 97.4% | 95.6%
2 | CC(C)CC[n+]1ccccc1/C=C/c1ccc(N(C)C)cc1 | 98.2% (inactive) | 94.9% | 95.5% | 107% (inactive) | 108% | 107% | 126% (inactive) | 107% (inactive) | 115% (inactive) | 119% | 113%
3 | COc1ccccc1-c1nnc(NC(=O)c2ccc(S(=O)(=O)N(C)Cc3ccccc3)cc2)o1 | 100% (inactive) | 98.8% | 100% | 95.3% (inactive) | 95% | 94.6% | 104% (inactive) | 98.9% (inactive) | 97.8% (inactive) | 98.3% | 98%
4 | Cn1c(=O)[nH]c(=O)c2c1nc(N1CCCCC1)n2CCOc1ccccc1 | 99% (inactive) | 99.5% | 100% | 98.7% (inactive) | 100% | 102% | 102% (inactive) | 104% (inactive) | 103% (inactive) | 101% | 103%
5 | O=C1CC(Sc2nnc(-c3ccccc3O)o2)C(=O)N1c1ccccc1 (stereo not drawn) | 95.1% (inactive) | 98.3% | 93.1% | 104% (inactive) | 101% | 105% | 101% (inactive) | 104% (inactive) | 106% (inactive) | 103% | 106%
6 | CCNC(=O)/C(C#N)=C/c1c(N(Cc2ccccc2)Cc2ccccc2)nc2ccccn2c1=O | 101% (inactive) | 101% | 102% | 102% (inactive) | 101% | 103% | 110% (inactive) | 99.3% (inactive) | 105% (inactive) | 108% | 104%
7 | O=C1C2C3C=CC(CNS(=O)(=O)c4ccccc4[N+](=O)[O-])(O3)C2C(=O)N1c1ccccc1 (stereo not drawn) | 97.6% (inactive) | 97.3% | 97.3% | 98.6% (inactive) | 99.7% | 98.2% | 101% (inactive) | 101% (inactive) | 107% (inactive) | 106% | 107%
8 | Cn1c(N2CCCC2)nc2c1c(=O)n(Cc1ccc(Cl)cc1)c(=O)n2C | 91.8% (inactive) | 84.5% | 87.5% | 126% (inactive) | 109% | 121% | 94.7% (inactive) | 98.4% (inactive) | 81.4% (inactive) | 77.5% | 76%
9 | O=[N+]([O-])c1cnc(Sc2ccncn2)s1 | 102% (inactive) | 105% | 99.2% | 166% (active) | 148% | 182% | 141% (inactive) | 111% (inactive) | 113% (inactive) | 124% | 102%
10 | O=c1[nH]c(CCl)nc2cc(-c3ccc(Cl)cc3)sc12 | 95.8% (inactive) | 94.4% | 98.5% | 101% (inactive) | 99.1% | 100% | 107% (inactive) | 96.5% (inactive) | 93% (inactive) | 92% | 78.5%
11 | COC(=O)c1ccc(/C=C/C(=O)c2cccc(OC)c2)cc1 | 104% (inactive) | 102% | 103% | 117% (inactive) | 112% | 116% | 105% (inactive) | 101% (inactive) | 103% (inactive) | 101% | 102%
12 | O=C(O)c1ccccc1SC1CC(=O)N(c2ccc3c(c2)OCO3)C1=O (stereo not drawn) | 97.6% (inactive) | 102% | 93.8% | 106% (inactive) | 102% | 108% | 103% (inactive) | 102% (inactive) | 95.8% (inactive) | 99.3% | 94.9%
13 | COc1ccc(/C(C)=N/NC(=O)c2ccc(N(C)C)cc2)cc1 | 103% (inactive) | 102% | 103% | 95% (inactive) | 94.1% | 97.2% | 104% (inactive) | 101% (inactive) | 104% (inactive) | 103% | 104%
